The target of data set [1] is T1, Prostaglandin G/H synthase 2 (Homo sapiens) (UniProt P35354).
T1 sequence (whole entry): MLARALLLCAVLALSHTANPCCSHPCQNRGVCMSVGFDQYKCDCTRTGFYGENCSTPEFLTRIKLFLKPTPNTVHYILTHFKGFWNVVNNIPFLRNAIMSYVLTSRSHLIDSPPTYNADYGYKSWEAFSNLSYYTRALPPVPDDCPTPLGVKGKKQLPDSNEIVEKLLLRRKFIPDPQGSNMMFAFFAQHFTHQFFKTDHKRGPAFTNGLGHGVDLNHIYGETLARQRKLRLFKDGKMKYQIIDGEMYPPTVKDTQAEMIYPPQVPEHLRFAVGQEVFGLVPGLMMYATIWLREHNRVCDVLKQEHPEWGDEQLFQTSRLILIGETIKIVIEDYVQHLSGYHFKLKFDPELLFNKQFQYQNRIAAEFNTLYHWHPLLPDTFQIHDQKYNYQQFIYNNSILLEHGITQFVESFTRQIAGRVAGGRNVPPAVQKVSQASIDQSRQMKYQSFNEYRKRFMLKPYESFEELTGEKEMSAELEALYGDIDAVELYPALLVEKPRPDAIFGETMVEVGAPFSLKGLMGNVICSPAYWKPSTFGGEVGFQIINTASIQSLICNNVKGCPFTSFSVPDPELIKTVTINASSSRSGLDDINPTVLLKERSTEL
Description: Inhibition of COX2-induced PGE2 production in human A549 cells assessed as PGE2 level at 30 uM by ELISA (reference value: 57 +/- 4 pg/ml). The format is cell-based. The essentials: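 A549 NSCLC cells treated with compounds at 30 μM; prostaglandin E2 released via COX quantified by ELISA, reported as pg/mL; mean ± S.D. of 3 determinations each repeated in duplicate; Student's t-test for significance.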

Data set [2] has as its system 661W. Put plainly: Antioxidant activity in mouse 661W cells assessed as inhibition of antimycin-induced mitochondrial ROS production at 50 uM by fluorescence assay relative to control. The format is functional.
In data set [3] the test system is 661W. Description: Antioxidant activity in mouse 661W cells assessed as inhibition of antimycin-induced mitochondrial ROS production at 10 uM by fluorescence assay relative to control. The format is functional.
Data set [4] deals with 661W. Put plainly: Antioxidant activity in mouse 661W cells assessed as inhibition of antimycin-induced mitochondrial ROS production at 100 uM by fluorescence assay relative to control. The format is functional.
Data set [5] deals with NCI-H1299. Put plainly: Growth inhibition of human NCI-H1299 cells assessed as cell growth at 90 uM in presence of aspirin by MTT assay relative to control. The format is functional. The settings on record: read-out: Activity. An outline of the steps:
(§1)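 NCI-H1299 cell growth by MTT assay, tested at 18–900 μM; combination wells got aspirin + Tempol at equal concentration. Given as % growth. Mean ± S.D. of 3 experiments, each run in duplicate; Student's t-test.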
(In general: Tetrazolium dyes change colour on reduction, which living cells bring about.)

For data set [6], the system named is NCI-H1299. Put plainly: Growth inhibition of human NCI-H1299 cells assessed as cell growth at 900 uM in presence of aspirin by MTT assay relative to control. The format is functional. The settings on record: read-out: Activity. The essentials:
as §1

For data set [7], the target named is T1, Prostaglandin G/H synthase 2 (Homo sapiens). Description: Inhibition of COX2-induced PGE2 production in human A549 cells assessed as PGE2 level at 90 uM by ELISA. The format is cell-based. An outline of the steps:
(§2)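 COX-derived PGE2 released by A549 cells, measured by ELISA in pg/mL. Test concentrations 4 or 90 μM; combination wells got aspirin + Tempol at 90 μM each. Mean ± S.D. of 3 determinations, each in duplicate; Student's t-test.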
(In general: An ELISA detects its analyte on a solid surface through an enzyme-linked reagent.)

Data set [8] has the same target. Description: Inhibition of COX2-induced PGE2 production in human A549 cells assessed as PGE2 level at 90 uM in presence of aspirin by ELISA (reference value: 126 +/- 17 pg/ml). The format is cell-based. The essentials: as §2
The subject of data set [9] is A549. Put plainly: Anti-oxidant activity in human A549 cells assessed as inhibition of H2O2-induced ROS production by measuring ROS level at 100 uM by DCFH-DA staining based fluorescence assay (reference value: 194 +/- 13%). The format is functional. More on the design: scale not given: the % may be the effect or the level left.
In data set [10] the test system is A549. Description: Effect on basal ROS level in human A549 cells at 100 uM by DCFH-DA staining based fluorescence assay (reference value: 100 +/- 5%). The format is cell-based. The note with it: a549, 100 µM.
For data set [11], the system named is NCI-H1299. Description: Growth inhibition of human NCI-H1299 cells assessed as cell growth at 90 uM by MTT assay relative to control. The format is functional. The note with it: read-out: Activity. An outline of the steps: as §1
Data set [12] relates to NCI-H1299. Description: Growth inhibition of human NCI-H1299 cells assessed as cell growth at 900 uM by MTT assay relative to control. The note with it: read-out: Activity. The format is functional. The essentials:
as §1

For data set [13], the system named is NCI-H1299. Description: Growth inhibition of human NCI-H1299 cells assessed as cell growth at 900 uM in presence of tempol by MTT assay relative to control. The note with it: read-out: Activity. The format is functional. An outline of the steps: (§3)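 NCI-H1299 human NSCLC cells; proliferation measured by MTT assay with compounds at 90 or 900 μM, tested alone or as aspirin plus Tempol combination; growth expressed as % of control; mean ± S.D. of 3 experiments each in duplicate; significance by Student's t-test.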

The test system of data set [14] is NCI-H1299. Put plainly: Growth inhibition of human NCI-H1299 cells assessed as cell growth at 90 uM in presence of tempol by MTT assay relative to control. The format is functional. The settings on record: read-out: Activity. An outline of the steps:
as §3

In data set [15] the target is T1, Prostaglandin G/H synthase 2 (Homo sapiens). Description: Inhibition of COX2-induced PGE2 production in human A549 cells assessed as PGE2 level at 4 uM by ELISA (reference value: 126 +/- 17 pg/ml). The format is cell-based. The essentials:
as §2

As a reminder, the inhibition is the percentage by which the read-out fell short of the control. As to `COc1ccc2c(c1)c(CC(=O)Nc1ccc3c(c1)C(C)(C)N([O])C3(C)C)c(C)n2C(=O)c1ccc(Cl)cc1`, the Activity in data set [1] was determined as 58 pg/mL. The inhibition in data set [2] stood at 82.3%; in data set [3], 97.6%; in data set [4] it was 88.4%.

Take `CC1(C)CC(O)CC(C)(C)N1[O]` [TEMPOL]: the growth at 90 µM amounted to 102% in data set [5] and 100% in data set [11]. Moreover, the growth at 900 µM amounted to 53% in data set [6] and 98% in data set [12]. Besides, the Activity in data set [7] came out at 105 pg/mL; in data set [8], 75 pg/mL; in [9], 155%; in data set [10], 103%.

With `CC(=O)Oc1ccccc1C(=O)O` [ASPIRIN], the growth at 900 µM amounted to 53% in data set [13] and 49% in data set [12]. The Activity in [7] came to 79 pg/mL. Moreover, the values for the growth at 90 µM in data set [11] and in data set [14] were 103% and 102%, respectively.

As for `CC(=O)Oc1ccccc1C(=O)OC1CC(C)(C)N([O])C(C)(C)C1`, the Activity in data set [1] was 31 pg/mL; in data set [15], 87 pg/mL.

As for `CC1(C)CC(C(=O)Oc2ccccc2C(=O)O)C(C)(C)N1[O]` (configuration not stated), the Activity in data set [1] was 34 pg/mL.

For the compound `CC(=O)Oc1ccccc1C(=O)NC1CC(C)(C)N([O])C(C)(C)C1`, the Activity in [1] was 54 pg/mL; in [15], 99 pg/mL.

Regarding `CC1(C)c2cc(O)c(C(=O)O)cc2C(C)(C)N1[O]`, in data set [1], the Activity was found to be 50 pg/mL.

Regarding `CC1=C[C@H](O)CC(C)(C)[C@H]1/C=C/C(C)=C/C=C/C(C)=C/C=C/C=C(C)/C=C/C=C(C)/C=C/C1=C(C)C[C@@H](O)CC1(C)C` [LUTEIN], the inhibition at 10 µM in [3] was 89.7%.

As for `CC(=O)Oc1cc2c(cc1C(=O)O)C(C)(C)N([O])C2(C)C`, the Activity in [1] turned out to be 52 pg/mL.

Take `CC1(C)CC(C(=O)Oc2ccccc2C(=O)OCc2ccccc2)CC(C)(C)N1[O]`: in data set [1], the Activity is 23 pg/mL.

In the case of `CC(=O)Oc1ccccc1C(=O)Nc1ccc2c(c1)C(C)(C)N([O])C2(C)C`, the Activity in [1] was 45 pg/mL.

Source of the values: ChEMBL document CHEMBL4145529, “Design, synthesis and biological evaluation of hybrid nitroxide-based non-steroidal anti-inflammatory drugs” (Eur J Med Chem, 2018).
